≈ marks a conversion by molar mass, not a printed value.
Assays:
[1] = system: S. aureus; test: MIC determination against S. aureus in RPMI; assay type: cell-based, Staphylococcus aureus; conditions: for ^CuMIC (S. aureus): MIC in 50 μM copper supplemented medium
[2] = system: THP-1 monocytic cells; test: Toxicity testing on THP-1 monocyte cells; assay type: cell-based, human; conditions: 24 h
[3] = Toxicity testing on THP-1 monocyte cells; assay type: cell-based, human; conditions: human, THP-1 monocytic cells
[4] = Determination of binding constants by UV/Vis; conditions: 25 uM HEPES buffer pH 7.2
[5] = system: S. aureus; test: Time to death assay and bactericidal activity; assay type: cell-based, Staphylococcus aureus; conditions: for mode of action (bactericidal vs bacteriostatic): CFU
[6] = system: preformed S. aureus biofilms; test: Biofilm eradication assay; assay type: cell-based, Staphylococcus aureus; conditions: preformed S. aureus Newman biofilms, 24 hours treatment
[7] = system: methicillin resistant S. aureus strains; test: MIC against clinically isolated MRSA strains; assay type: cell-based, Staphylococcus aureus; conditions: 5 clinically isolated MRSA strains, 50 μM Cu
[8] = system: S. aureus Newman; test: Membrane potential, DiOC2; assay type: cell-based, Staphylococcus aureus; conditions: within 30 min; 10 μM PZP-915 and/or 50 μM Cu
[9] = system: S. aureus strain LAC carrying pHluorin; assay type: cell-based, Staphylococcus aureus; conditions: mildly acidic medium (pH 6.2)
[10] = target: T1, GAPDH (Staphylococcus aureus, UniProt Q6GIL8); test: GAPDH activity in lysates of treated bacteria; assay type: cell-based; conditions: 30 minutes treatment; 50 µM Cu, 10 µM PZP-915, 10 µM 915+50 µM Cu
T1 sequence (Q6GIL8 1-336): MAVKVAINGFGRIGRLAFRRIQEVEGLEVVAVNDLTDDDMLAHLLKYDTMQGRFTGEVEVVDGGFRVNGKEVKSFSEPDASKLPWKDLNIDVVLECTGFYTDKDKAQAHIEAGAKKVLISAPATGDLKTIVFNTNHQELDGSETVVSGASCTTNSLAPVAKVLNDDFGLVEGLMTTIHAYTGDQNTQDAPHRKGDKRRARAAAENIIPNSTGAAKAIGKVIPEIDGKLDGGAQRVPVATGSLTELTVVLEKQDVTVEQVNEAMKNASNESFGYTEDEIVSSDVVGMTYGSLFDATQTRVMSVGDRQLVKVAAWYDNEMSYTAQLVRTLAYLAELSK
How it was run: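 After the 30 min treatment, bacteria washed to remove extracellular copper, then lysed. GAPDH activity measured in the lysates.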

**Q.** With `CNC(=S)NN=CC=NNC(=S)NC` [GTSM] as the compound, how does the “^CuMIC (S. aureus)” value [1] read?
**A.** The value was 0.3 µM.

**Q.** What about the “^CuIC90 (THP1)” value ([2]; IC90 in the presence of 25 μM copper) of the same compound?
**A.** Its value is 0.15 µM.

**Q.** What about the IC90 ([2]; read-out: IC90 (THP1), 90% inhibition relative to untreated controls, no Cu) of the same compound?
**A.** The IC90 was over 10 µM.

**Q.** What does the source list for `Cc1nn2c(=O)cc(Cc3ccccc3)[nH]c2c1-c1ccc(Cl)cc1` [PZP-915, 5‐benzyl‐3‐(4‐chlorophenyl)‐2‐methyl‐4H,7H‐pyrazolo[1,5‐a]pyrimidin‐7‐one]?
**A.** activity in medium supplemented with both Cu and BCS ([1]; 50 μM Cu, 500 μM BCS): about the same as in standard medium; effect of Fe on activity ([1]; 50 μM Fe supplemented medium): no effect; improvement of activity by Zn in comparison to standard medium ([1]; 50 μM Zn supplemented medium): 4 fold; impact of BCS addition to standard medium on activity ([1]; 500 μM BCS, no Cu supplementation): no impact; ^CuMIC (S. aureus) [1]: 0.6 µM; MIC ([1]; Staphylococcus aureus, read-out: MIC (S. aureus)): 5 µM (≈ 1.75 µg/mL); IC90 at 24 h [3]: > 40 µM; binding constant, 1st order reaction of copper binding [4]: 3.8×10^5 Lmol^−1; binding constant, 2nd order complex with copper [4]: 6.18 Lmol^−1; binding constant, 3rd order complex with copper [4]: 47.65 Lmol^−1; time to achieve complete inhibition of growth ([5]; 0.6 µM PZP-915 in the presence of 50 µM Cu): 2 h; recoverable viable bacteria ([5]; 24h treatment, 50 μM Cu added, consistent with bactericidal activity): no viable cells could be recovered; mode of action (bactericidal vs bacteriostatic) ([5]; 24h treatment, presence of 50 μM Zn): bacteriostatic; mode of action (bactericidal vs bacteriostatic) ([5]; 24h treatment, standard medium, absence of Cu): bacteriostatic; Cu concentration required to display similar potency ([5]; dose-matrix, 0.6 µM PZP-915): 50 µM; Cu concentration required to exert potent antibacterial properties ([5]; dose-matrix, 10 µM PZP-915): 1.25 µM; concentration for complete eradication of S. aureus in biofilms [6]: 0.6 µM; MIC against MRSA strains in comparison to S. aureus Newman [7]: no difference; effect on membrane potential (DiOC2(3) red/green ratio) [8]: decreased the membrane potential, although to a much lesser extent; change of intracellular pH [9]: no or only a minor impact; GAPDH activity in cell lysates [10]: did not alter GAPDH activity

**Q.** Which “change of intracellular pH” value [9] does the source give for “Carbonyl cyanide m-chlorophenyl hydrazine [CCCP, reference compound]” here?
**A.** The value was “almost instantaneous pH drop”.

**Q.** Which “concentration up to which no toxicity to S. aureus was observed” value ([1]; metal alone) does the source give for Iron here?
**A.** The value was over 3.2 mM.

Source: PMC12779259 (Metallomics : integrated biometal science, 2019)
